The subject of assay [1] is Rattus norvegicus. Briefly: Antidyslipidemic activity against triton-induced hyperlipidemia in Charles Foster rat assessed as reduction in plasma triglyceride level at 100 mg/kg, po after 18 hrs relative to control. Format: functional. Also noted: scale not given: the % may be the effect or the level left. The procedure, abridged: (§1)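 Adult male Charles Foster rats (200–225 g) were given Triton WR-1339 400 mg/kg i.p. Test agent was suspended in 0.2% w/v gum acacia in water and dosed orally at the same time. There were five rats per group, and controls received vehicle. At 18 h, retro-orbital blood was taken into EDTA and centrifuged at 2500g, 4 °C, 10 min. Plasma was diluted 1:3 in saline, and lipids were measured by standard enzymatic kits.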

Assay [2] has as its system Rattus norvegicus. The assay is described as follows: Antidyslipidemic activity against triton-induced hyperlipidemia in Charles Foster rat assessed as reduction in total cholesterol level at 100 mg/kg, po after 18 hrs relative to control.
Assay [3] can be described thus: Antioxidant activity assessed as superoxide radical scavenging activity at 100 ug/ml. It counts as functional. The procedure, abridged: (§2)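 Superoxide was generated enzymatically by xanthine with xanthine oxidase (0.04 U) and nitroblue tetrazolium in 100 mM phosphate buffer, pH 8.2, with or without test agent. Mixtures were incubated at 37 °C for 30 min and stopped with glacial acetic acid. Formazan formation was measured spectrophotometrically.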

Assay [4] relates to Rattus norvegicus. Briefly: Antidyslipidemic activity against triton-induced hyperlipidemia in Charles Foster rat assessed as reduction in plasma phospholipid level at 100 mg/kg, po after 18 hrs relative to control. Format: functional. On the set-up: scale not given: the % may be the effect or the level left. The procedure, abridged: as §1
Assay [5] can be described thus: Antioxidant activity assessed as superoxide radical scavenging activity at 200 ug/ml. Format: functional. The procedure, abridged: as §2
The nature of assay [6]: Antioxidant activity assessed as inhibition of microsomal lipid peroxidation at 100 ug/mL. Also noted: scale not given: the % may be the effect or the level left. It counts as functional. An outline of the steps: (§3)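 Inhibition of lipid peroxidation in microsomal fractions, sonicated in phosphate buffer, was read out as nmol MDA formed/h/mg protein.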
Assay [7] is described as follows: Antioxidant activity assessed as hydroxyl radical scavenging activity at 100 ug/ml. Format: functional.
Assay [8] in a line: Antioxidant activity assessed as inhibition of microsomal lipid peroxidation at 200 ug/mL. Format: functional. On the set-up: scale not given: the % may be the effect or the level left. An outline of the steps:
as §3

Assay [9] in a line: Antioxidant activity assessed as hydroxyl radical scavenging activity at 200 ug/ml. Format: functional.
Assay [10] has as its system Rattus norvegicus. The assay is described as follows: Antidyslipidemic activity against triton-induced inhibition of post heparin lipolytic activity in Charles Foster rat at 100 mg/kg, po after 18 hrs. On the set-up: scale not given: the % may be the effect or the level left. It counts as functional. An outline of the steps: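 Triton WR-1339 hyperlipidemia model in male Charles Foster rats (200–225 g): 400 mg/kg i.p. triton plus oral test agent in gum acacia suspension, with five rats per group. After 18 h, post-heparin lipolytic activity was determined by the Wing and Robinson method on plasma, using spectrophotometry and an auto-analyzer.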

Activity and total cholesterol lowering data for 18 compounds are collected here from ChEMBL document CHEMBL1154745, “Synthesis and biological evaluation of N-aryl-1,4-dihydropyridines as novel antidyslipidemic and antioxidant agents” (2010).

On to `CCOC(=O)C1=C(C)N(c2ccc(C)cc2)C=CC1c1ccccc1` (centres undefined), for which the Activity in assay [1] was 21.2%; in [3], -22.9%; in assay [4], 23.7%; in assay [5], -35.8%; in assay [6], -23.5%; in assay [7], -20.7%. Moreover, the results for the Activity in [8], in assay [9] and in assay [10] were -38.4%, -32.7% and 24.9%, respectively. The total cholesterol lowering in assay [2] worked out at 18.7%.

On to `COC(=O)C1=C(C)N(c2cccc(C)c2C)C=C(C)C1c1ccccc1` (centres undefined), for which the Activity in assay [1] is 25.7%; in assay [3] it was -23.6%; in assay [4] it was 23.9%; in assay [5], -32.2%; in assay [6], -22.7%; in assay [7], -19.7%. For the same compound, the Activity was -33.1% in [8], -29.3% in assay [9] and 23.7% in [10]. Further, in assay [2], the total cholesterol lowering stood at 24.1%.

Consider `Cc1c(C)c2c(c(C)c1O)CC[C@@](C)(CCC[C@H](C)CCC[C@H](C)CCCC(C)C)O2`, for which the Activity in assay [6] is -43.9%; in assay [8], -52.1%.

Take `COC(=O)C1=C(C)N(c2ccccc2)C=CC1c1ccccc1` (centres undefined): the Activity was 18.7% in assay [1]; -25.9% in assay [3]; 21.3% in assay [4]; -43% in [5]; -21.5% in assay [6]; -26.9% in assay [7]. The Activity in assay [8] is -37.3%; in [9] it was -23%; in [10], 10.9%. In addition, in assay [2], the total cholesterol lowering is on record as 24.8%.

For the compound `CCOC(=O)C1=C(C)N(c2ccc(Cl)cc2)C=CC1c1ccccc1` (centres undefined), the Activity was 9.8% in assay [1]; -19.1% in assay [3]; 16.5% in assay [4]; -37.4% in assay [5]; -20.8% in assay [7]; -34.4% in assay [8]. Further, the figures for the Activity in assay [9] and in assay [10] were -31.1% and 8.3%, respectively. For the same compound, the total cholesterol lowering in assay [2] was found to be 16%.

Consider `CC1=C(C(=O)OC(C)(C)C)C(c2ccccc2)C=CN1c1ccc(Cl)cc1` (centres undefined), for which the Activity is 11.5% in assay [1]; -24.5% in assay [3]; 13.5% in assay [4]; -48% in assay [5]; -18.5% in assay [6]; -19.2% in assay [7]. For the same compound, the Activity in [8] is -26.6%; in [9] it was -34.6%; in assay [10], 8.9%. Also, the total cholesterol lowering in assay [2] is given as 15.5%.

With `COC(=O)C1=C(C)N(c2ccccc2)C=C(C)C1c1ccccc1` (centres undefined), the Activity was 8.1% in assay [1]; -21.1% in assay [3]; 11% in assay [4]; -48% in assay [5]; -22.7% in assay [6]; -14.1% in [7]. Also, the Activity in assay [8] was -37.4%; in assay [9], -33.1%; in assay [10] it was 8.4%. Besides, the total cholesterol lowering in assay [2] turned out to be 11%.

With `CCOC(=O)C1=C(C)N(c2ccccc2)C=CC1c1ccccc1[N+](=O)[O-]` (centres undefined), the Activity in [1] is 10.5%; in assay [3] it was -20.6%; in [4] it was 5.7%; in assay [5], -33.6%; in assay [6], -19.2%; in [7], -11.5%. The Activity was -25.1% in [8], -26.9% in [9] and 12.3% in assay [10]. Moreover, the total cholesterol lowering in assay [2] was 14%.

In the case of `Cc1ccc(C)c(OCCCC(C)(C)C(=O)O)c1` [GEMFIBROZIL], the Activity in assay [1] was 36.1%; in assay [4] it was 39.1%; in assay [10] it was 34.2%. The total cholesterol lowering in [2] is listed as 37.1%.

As to `COC(=O)C1=C(C)N(c2ccccc2)C=CC1c1ccc(OC)cc1` (centres undefined), the Activity is 18.7% in assay [1]; -29.8% in [3]; 18.7% in assay [4]; -44.8% in assay [5]; -17.6% in assay [6]; -18.3% in [7]. Besides, the Activity was -30.3% in assay [8], -27.7% in assay [9] and 9.8% in [10]. For the same compound, the total cholesterol lowering in assay [2] was 18.1%.

As for `Oc1ncnc2[nH]ncc12`, the Activity in assay [3] was -66.4%; in assay [5], -77.5%.

Turning to `CCOC(=O)C1=C(C)N(c2ccccc2)C=CC1c1ccccc1` (centres undefined), the Activity was 25.3% in assay [1]; -21.5% in assay [3]; 28.5% in [4]; -34% in [5]; -19.9% in [6]; -13.8% in assay [7]. The Activity is -37.1% in assay [8], -29.3% in assay [9] and 16.3% in assay [10]. In addition, the total cholesterol lowering in [2] was 21.9%.

Take `CC1=C(C(=O)OC(C)(C)C)C(c2ccccc2)C=CN1c1ccccc1` (centres undefined): the Activity in [1] was 11%; in [3] it was -30.7%; in assay [4], 12.8%; in assay [5], -52.9%; in assay [6], -35.7%; in [7], -23.1%. Moreover, the Activity in assay [8] was -42.1%; in [9], -37.1%; in assay [10] it was 8.4%. Also, the total cholesterol lowering in assay [2] was 11.5%.

With `COC(=O)C1=C(C)N(c2cccc(Cl)c2)C=C(C)C1c1ccccc1` (centres undefined), the Activity is 8.9% in assay [1]; -21.3% in assay [3]; 13.4% in [4]; -35.3% in [5]; -16.2% in [6]; -12% in assay [7]. Besides, the values for the Activity in [8], in [9] and in [10] were -22.8%, -23% and 13.9%, respectively. The total cholesterol lowering in assay [2] amounted to 12.2%.

As for `COC(=O)C1=C(C)N(c2ccc(OC)cc2)C=C(C)C1c1ccccc1` (centres undefined), the Activity in [1] was 20.7%; in assay [3], -19.8%; in [4] it was 15.3%; in [5] it was -34.7%; in assay [6], -14.7%; in assay [7], -13.9%. Further, the results for the Activity in assay [8], in assay [9] and in [10] were -28.9%, -22.6% and 14.7%, respectively. Moreover, the total cholesterol lowering in assay [2] was 15%.

On to `CCOC(=O)C1=C(C)N(c2ccc(F)cc2)C=CC1c1ccccc1` (centres undefined), for which the Activity in assay [1] was 13.6%; in assay [3], -25.7%; in [4] it was 15.3%; in [5], -42.5%; in assay [6], -28.5%; in [7], -10.9%. The Activity was -35.8% in assay [8], -25.5% in assay [9] and 8.1% in assay [10]. Also, the total cholesterol lowering in assay [2] is 17%.

Take `OC[C@@H](O)[C@@H](O)[C@H](O)[C@H](O)CO`: the Activity in assay [7] was -31.2%; in [9], -44.5%.

Turning to `CCOC(=O)C1=C(C)N(c2ccc(Br)cc2)C=CC1c1ccccc1` (centres undefined), the Activity in assay [1] was 12.1%; in assay [3], -18.7%; in assay [4], 12.5%; in [5], -28.4%; in assay [6], -20.7%; in assay [7], -14.8%. In addition, the Activity in assay [8] is -32.1%; in assay [9] it was -35.7%; in assay [10] it was 12%. Further, the total cholesterol lowering in assay [2] stood at 18.3%.
